From ChEMBL document CHEMBL1629697, “Endocannabinoids inhibit the growth of free-living amoebae” (Antimicrob Agents Chemother, 2010)
Activity calls are given as the source filed them. The rule behind the calls is not given here.

How the values were obtained:
Hartmannella vermiformis [1] = assay: Antimicrobial activity against Hartmannella vermiformis after 3 days by hemocytometer; format: functional; details: Vermamoeba vermiformis, 72 h
Summary of the method: (§1)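 Amoebae maintained at 30°C on E. coli lawns on nonnutrient agar, then axenic at 37°C in SCGYEM. Seeded day 0 at 2 × 10^5 cells/ml in SCGYEM with or without endocannabinoid, added in ethanol (0.05% final); vehicle controls contained ethanol. Tubes incubated slanted at 37°C; cell concentration counted daily by hemocytometer through day 3.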

Willaertia magna [2] = assay: Antimicrobial activity against Willaertia magna c2c Maky ATCC PTA-7824 assessed as growth inhibition at 10 ug/ml upto 3 days by hemocytometer; format: functional; summary of the method: as §1
Hartmannella vermiformis [3] = assay: Antimicrobial activity against Hartmannella vermiformis assessed as growth inhibition at 10 ug/ml upto 3 days by hemocytometer; format: functional; details: Vermamoeba vermiformis; summary of the method: as §1
Hartmannella vermiformis [4] = assay: Antimicrobial activity against Hartmannella vermiformis assessed as growth inhibition at 2 ug/ml after 3 days by hemocytometer; format: functional; details: Vermamoeba vermiformis; summary of the method: as §1
Acanthamoeba castellanii [5] = assay: Antimicrobial activity against Acanthamoeba castellanii assessed as growth inhibition at 5 ug/ml after 3 days by hemocytometer; format: functional, organism-based; summary of the method: as §1
Acanthamoeba castellanii [6] = assay: Antimicrobial activity against Acanthamoeba castellanii assessed as growth inhibition at 10 ug/ml upto 3 days by hemocytometer; format: functional, organism-based; summary of the method: as §1
Acanthamoeba castellanii [7] = assay: Antimicrobial activity against Acanthamoeba castellanii after 3 days by hemocytometer; format: functional, organism-based; details: 72 h; summary of the method: as §1
Acanthamoeba castellanii [8] = assay: Antimicrobial activity against Acanthamoeba castellanii assessed as growth inhibition at 2 ug/ml after 3 days by hemocytometer; format: functional, organism-based; summary of the method: as §1
Willaertia magna [9] = assay: Antimicrobial activity against Willaertia magna c2c Maky ATCC PTA-7824 assessed as growth inhibition at 10 ug/ml after 3 days by hemocytometer relative to control; format: functional; details: c2c Maky ATCC PTA-7824, 72 h, read-out: INH; summary of the method: as §1
Willaertia magna [10] = assay: Antimicrobial activity against Willaertia magna c2c Maky ATCC PTA-7824 assessed as growth inhibition at 2 ug/ml after 3 days by hemocytometer; format: functional; summary of the method: as §1
Hartmannella vermiformis [11] = assay: Antimicrobial activity against Hartmannella vermiformis assessed as growth inhibition at 10 ug/ml after 3 days by hemocytometer relative to control; format: functional; details: Vermamoeba vermiformis, 72 h, read-out: INH; summary of the method: as §1
Acanthamoeba castellanii [12] = assay: Antimicrobial activity against Acanthamoeba castellanii assessed as growth inhibition at 10 ug/ml after 3 days by hemocytometer relative to control; format: functional; details: 72 h; summary of the method: as §1
Willaertia magna [13] = assay: Antimicrobial activity against Willaertia magna c2c Maky ATCC PTA-7824 after 3 days by hemocytometer; format: functional; details: c2c Maky ATCC PTA-7824, 72 h; summary of the method: as §1
Hartmannella vermiformis [14] = assay: Antimicrobial activity against Hartmannella vermiformis assessed as growth inhibition at 5 ug/ml after 3 days by hemocytometer; format: functional; details: Vermamoeba vermiformis; summary of the method: as §1
Acanthamoeba castellanii [15] = assay: Antimicrobial activity against Acanthamoeba castellanii assessed as decrease in viable cell concentration at 20 ug/ml after 3 days by hemocytometer; format: functional, organism-based; summary of the method: as §1
Willaertia magna [16] = assay: Antimicrobial activity against Willaertia magna c2c Maky ATCC PTA-7824 assessed as growth inhibition at 5 ug/ml after 3 days by hemocytometer; format: functional; summary of the method: as §1
Hartmannella vermiformis [17] = assay: Antimicrobial activity against Hartmannella vermiformis assessed as decrease in viable cell concentration at 20 ug/ml after 3 days by hemocytometer; format: functional; details: Vermamoeba vermiformis; summary of the method: as §1
Willaertia magna [18] = assay: Antimicrobial activity against Willaertia magna c2c Maky ATCC PTA-7824 assessed as decrease in viable cell concentration at 20 ug/ml after 3 days by hemocytometer; format: functional; summary of the method: as §1

For `CCCCC/C=C\C/C=C\C/C=C\C/C=C\CCCC(=O)NCCO` [ANANDAMIDE], the IC50 (Hartmannella vermiformis [1]) was 14 µM, the inhibition (Willaertia magna [2]) was “Active” and the inhibition (Hartmannella vermiformis [3]) was “Active”. The inhibition (Hartmannella vermiformis [4]) was “Active”, the inhibition (Acanthamoeba castellanii [5]) was “Active” and the inhibition (Acanthamoeba castellanii [6]) was “Active”. The IC50 (Acanthamoeba castellanii [7]) was 17 µM, the inhibition (Acanthamoeba castellanii [8]) was “Active” and the inhibition at 10 µg/mL (Willaertia magna [9]) was 58%. The inhibition (Willaertia magna [10]) was “Active”, the inhibition at 10 µg/mL (Hartmannella vermiformis [11]) was 96% and the inhibition at 10 µg/mL (Acanthamoeba castellanii [12]) was 68%. For the same molecule, the IC50 (Willaertia magna [13]) was 20 µM, the inhibition (Hartmannella vermiformis [14]) was “Active” and the inhibition (Acanthamoeba castellanii [15]) was “Active”. For the same molecule, the inhibition (Willaertia magna [16]) was “Active”, the inhibition (Hartmannella vermiformis [17]) was “Active” and the inhibition (Willaertia magna [18]) was “Active”.
